Experimental data reported in ChEMBL document CHEMBL3272204, “Products from furans. 1. Sunthesis and anticoccidial and antimicrobial activity of 5-amino-5,6-dihydro-6-methoxy-2-methyl-2-(4'-biphenylyl)-2H-pyran-3(4H)-ones and related compounds” (1976).
≈ marks a conversion by molar mass, not a printed value. Calls of active or inactive are those of the source. The calls are words filed in the database; no cut-off is given here.

How the values were obtained:
[1] = Antifungal activity against Trichophyton granulosum assessed as growth inhibition after 10 days at 28 degC; type: functional; conditions: Trichophyton mentagrophytes var. granulosum
How it was run: (§1)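 Twofold serial dilutions in Sabouraud broth. The minimum inhibitory concentration was read after 10 days at 28°.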

[2] = test system: Eimeria tenella; experiment: Anticoccidal activity against Eimeria tenella assessed as improved weight gain and mortality in chicken relative to noninfected control; type: functional, organism-based
How it was run: (§2)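 Chickens with experimental coccidiosis received compound orally in the diet at 0.05%, starting 1 day before infection. Efficacy was judged 6 days later from survival and weight gain.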

[3] = test system: Eimeria acervulina; experiment: Anticoccidal activity against Eimeria acervulina assessed as improved weight gain and mortality in chicken relative to noninfected control; type: functional, organism-based; how it was run: as §2
[4] = test system: Candida albicans; experiment: Antifungal activity against Candida albicans assessed as growth inhibition after 5 days at 37 degC; type: functional
How it was run: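 Twofold serial dilutions in Sabouraud broth. The minimum inhibitory concentration was read after 5 days at 37°.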

[5] = test system: Klebsiella aerogenes; experiment: Antibacterial activity against Aerobacter aerogenes assessed as growth inhibition after 24 hrs; type: functional
How it was run: (§3)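 Twofold serial dilutions in nutrient broth. The minimum concentration inhibiting visible growth was read after 24 hr incubation at 37°.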

[6] = test system: Klebsiella pneumoniae; experiment: Antibacterial activity against Klebsiella pneumoniae assessed as growth inhibition after 24 hrs; type: functional; how it was run: as §3
[7] = test system: Escherichia coli; experiment: Antibacterial activity against Escherichia coli 198 assessed as growth inhibition after 24 hrs; type: functional; how it was run: as §3
[8] = test system: Enterococcus faecalis; experiment: Antibacterial activity against Streptococcus faecalis assessed as growth inhibition after 24 hrs; type: functional; how it was run: as §3
[9] = test system: Staphylococcus; experiment: Antibacterial activity against penicillin-sensitive Staphylococcus pyogenes assessed as growth inhibition after 24 hrs; type: functional
How it was run: (§4)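 Halving (twofold) serial dilutions of compound in nutrient broth, in vitro. Incubated 24 hr at 37°. Value reported is the lowest concentration that inhibited growth.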

[10] = test system: Staphylococcus; experiment: Antibacterial activity against penicillin-resistant Staphylococcus pyogenes assessed as growth inhibition after 24 hrs; type: functional; how it was run: as §4
[11] = test system: Proteus vulgaris; experiment: Antibacterial activity against Proteus vulgaris assessed as growth inhibition after 24 hrs; type: functional; how it was run: as §3
[12] = test system: Pseudomonas aeruginosa; experiment: Antibacterial activity against Pseudomonas aeruginosa assessed as growth inhibition after 24 hrs; type: functional; how it was run: as §3
[13] = test system: Nannizzia gypsea; experiment: Antifungal activity against Microsporum gypseum assessed as growth inhibition after 10 days at 28 degC; type: functional; how it was run: as §1
[14] = test system: Serratia marcescens; experiment: Antibacterial activity against Serratia marcescens assessed as growth inhibition after 24 hrs; type: functional; how it was run: as §3
[15] = (§5) Antibacterial activity against Salmonella pullorum assessed as growth inhibition after 24 hrs; type: functional, Salmonella enterica subsp. enterica serovar Pullorum; how it was run: as §3
[16] = test system: Eimeria acervulina; experiment: Anticoccidal activity against Eimeria acervulina assessed as improved weight gain in chicken; type: functional, organism-based; how it was run: as §2
[17] = test system: Salmonella enterica subsp. enterica serovar Pullorum; experiment: as §5; type: functional; how it was run: as §3
[18] = test system: Eimeria tenella; experiment: Anticoccidal activity against Eimeria tenella assessed as improved weight gain in chicken at 0.05%, po; type: functional, organism-based; how it was run: as §2
[19] = test system: Eimeria tenella; experiment: Anticoccidal activity against Eimeria tenella assessed as improved weight gain in chicken at 0.002%, po; type: functional, organism-based
[20] = Candida albicans, 120 h, read-out: MIC
[21] = Klebsiella aerogenes, 24 h, read-out: MIC
[22] = Klebsiella pneumoniae, 24 h, read-out: MIC
[23] = Escherichia coli, 198, 24 h, read-out: MIC
[24] = Enterococcus faecalis, 24 h, read-out: MIC
[25] = Staphylococcus, 24 h, read-out: MIC
[26] = Proteus vulgaris, 24 h, read-out: MIC
[27] = Pseudomonas aeruginosa, 24 h, read-out: MIC
[28] = Nannizzia gypsea, 240 h, read-out: MIC
[29] = Serratia marcescens, 24 h, read-out: MIC
[30] = Salmonella enterica, 24 h, read-out: MIC

SMILES | MIC [1] | Activity [2] | Activity [3] | MIC [4, 20] | MIC [5, 21] | MIC [6, 22] | MIC [7, 23] | MIC [8, 24] | MIC [9, 25] | MIC [10, 25] | MIC [11, 26] | MIC [12, 27] | MIC [13, 28] | MIC [14, 29] | MIC [15, 30] | MIC [5] | MIC [6] | MIC [7] | MIC [8] | MIC [9] | also measured
COC1OC(C)(c2ccc(-c3ccccc3)cc2)C(=O)CC1N(C)C (single isomer, unassigned; isomer 1) | 8 µg/mL (≈ 23.6 µM) | Active | Active |  |  |  |  |  |  |  |  |  |  |  |  |  |  |  |  |  | 
COC1OC(C)(c2ccc(-c3ccccc3)cc2)C(=O)CC1N(C)C (stereo in doubt; 2a) |  |  |  | 16 µg/mL (≈ 47.1 µM) | 3.2 µg/mL (≈ 9.43 µM) | 3.2 µg/mL (≈ 9.43 µM) | 3.2 µg/mL (≈ 9.43 µM) | 3.2 µg/mL (≈ 9.43 µM) | 3.2 µg/mL (≈ 9.43 µM) | 3.2 µg/mL (≈ 9.43 µM) | 3.2 µg/mL (≈ 9.43 µM) | 3.2 µg/mL (≈ 9.43 µM) | 4 µg/mL (≈ 11.8 µM) | 3.2 µg/mL (≈ 9.43 µM) | 3.2 µg/mL (≈ 9.43 µM) |  |  |  |  |  | 
CNC(=O)OC1C=CC(=O)C(C)(c2ccc(-c3ccccc3)cc2)O1 (stereo unspecified) | 1.6 µg/mL (≈ 4.74 µM) | Active |  | 250 µg/mL (≈ 741 µM) |  |  |  |  |  |  |  |  | 1.6 µg/mL (≈ 4.74 µM) |  |  | inactive | inactive | inactive | inactive | inactive | MIC [10]: inactive; MIC [11]: inactive; MIC [12]: inactive; MIC [14]: inactive; Activity [16]: inactive; MIC [17]: inactive
COC1OC(C)(c2ccc(-c3ccccc3)cc2)C(=O)CC1N1CCN(C)CC1 (stereo unspecified) | 1.6 µg/mL (≈ 4.06 µM) |  | Active |  | 6.2 µg/mL (≈ 15.7 µM) | 6.2 µg/mL (≈ 15.7 µM) | 6.2 µg/mL (≈ 15.7 µM) | 6.2 µg/mL (≈ 15.7 µM) | 6.2 µg/mL (≈ 15.7 µM) | 6.2 µg/mL (≈ 15.7 µM) | 6.2 µg/mL (≈ 15.7 µM) | 6.2 µg/mL (≈ 15.7 µM) | 3.2 µg/mL (≈ 8.11 µM) | 6.2 µg/mL (≈ 15.7 µM) | 6.2 µg/mL (≈ 15.7 µM) |  |  |  |  |  | Activity [18]: inactive
COC1C=CC(=O)C(C)(c2ccc(-c3ccccc3)cc2)O1 (stereo in doubt; 1a) [listing 1 of 2 here] | 1 µg/mL (≈ 3.4 µM) | Active |  |  |  |  |  |  |  |  |  |  |  |  |  |  |  |  |  |  | 
COC1OC(C)(c2ccc(-c3ccccc3)cc2)C(O)CC1N(C)C (stereo in doubt; 3a) | inactive | Active | Active |  |  |  |  |  |  |  |  |  |  |  |  | inactive | inactive | inactive | inactive | inactive | MIC [4]: inactive; MIC [10]: inactive; MIC [11]: inactive; MIC [12]: inactive; MIC [13]: inactive; MIC [14]: inactive; MIC [17]: inactive
COC1C=CC(=O)C(C)(c2ccc(-c3ccccc3)cc2)O1 (single isomer, unassigned; isomer 1) |  |  |  |  |  |  |  |  |  |  |  |  |  |  |  | 6.2 µg/mL (≈ 21.1 µM) | 6.2 µg/mL (≈ 21.1 µM) | 6.2 µg/mL (≈ 21.1 µM) | 6.2 µg/mL (≈ 21.1 µM) | 6.2 µg/mL (≈ 21.1 µM) | MIC [4]: 16 µg/mL (≈ 54.4 µM); MIC [10]: 6.2 µg/mL (≈ 21.1 µM); MIC [11]: 6.2 µg/mL (≈ 21.1 µM); MIC [12]: 6.2 µg/mL (≈ 21.1 µM); MIC [13]: 2 µg/mL (≈ 6.79 µM); MIC [14]: 6.2 µg/mL (≈ 21.1 µM); MIC [15]: 6.2 µg/mL (≈ 21.1 µM)
COC1C=CC(=O)C(C)(c2ccc(-c3ccccc3)cc2)O1 (stereo in doubt; 1a) [listing 2 of 2 here] |  |  |  | 32 µg/mL (≈ 109 µM) | 6.2 µg/mL (≈ 21.1 µM) | 6.2 µg/mL (≈ 21.1 µM) | 6.2 µg/mL (≈ 21.1 µM) | 6.2 µg/mL (≈ 21.1 µM) | 6.2 µg/mL (≈ 21.1 µM) | 6.2 µg/mL (≈ 21.1 µM) | 6.2 µg/mL (≈ 21.1 µM) | 6.2 µg/mL (≈ 21.1 µM) | 2 µg/mL (≈ 6.79 µM) | 6.2 µg/mL (≈ 21.1 µM) | 6.2 µg/mL (≈ 21.1 µM) |  |  |  |  |  | 
CCCCc1cc2c(=O)c(C(=O)OC)c[nH]c2cc1OCc1ccccc1 |  |  |  |  |  |  |  |  |  |  |  |  |  |  |  |  |  |  |  |  | Activity [19]: Active
